ChEMBL document CHEMBL1142767, “2-(2-Furanyl)-7-phenyl[1,2,4]triazolo[1,5-c]pyrimidin-5-amine analogs: highly potent, orally active, adenosine A2A antagonists. Part 1” (Bioorg Med Chem Lett, 2005)
The source made the active and inactive calls.

Experiments:
[1] = biological target: Adenosine receptors; A1 & A2a (Rattus norvegicus) (UniProt P25099+P30543)
Rattus norvegicus [2] = assay: Anti-cataleptic activity in Rat at oral dose of 3 mg/kg retested at 4 hr after administration; assay type: functional
Procedure, shortened: (§1)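 Male CD rats, 200-240 g, housed 4 per cage on a 12-h light/dark cycle. Catalepsy was induced with haloperidol 1 mg/kg s.c. After 30 min, each rat was placed facing upward on a wire screen inclined at 60°, and time to move one limb was recorded (cut-off 120 s). Rats immobile >75 s received test compound orally and were retested at 1 and 4 h.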

Rattus norvegicus [3] = assay: Anti-cataleptic activity in Rat at oral dose of 3 mg/kg retested at 1 hr after administration; assay type: functional
Procedure, shortened: as §1

Adenosine receptor A2a = Adenosine receptor A2a (Rattus norvegicus, UniProt P30543); assay: In vitro ability to displace [3H]SCH-58261 from A2A adenosine receptor in Rat
Rattus norvegicus [4] = assay: Anti-cataleptic activity in Rat at oral dose of 3 mg/kg retested at 1 and 4 hr after administration; Activity Not Traced; assay type: functional, organism-based; set-up: dose 3 mg/kg
Procedure, shortened: as §1

Sequence of Adenosine receptors; A1 & A2a (Rattus norvegicus) (P25099 whole entry, looked up): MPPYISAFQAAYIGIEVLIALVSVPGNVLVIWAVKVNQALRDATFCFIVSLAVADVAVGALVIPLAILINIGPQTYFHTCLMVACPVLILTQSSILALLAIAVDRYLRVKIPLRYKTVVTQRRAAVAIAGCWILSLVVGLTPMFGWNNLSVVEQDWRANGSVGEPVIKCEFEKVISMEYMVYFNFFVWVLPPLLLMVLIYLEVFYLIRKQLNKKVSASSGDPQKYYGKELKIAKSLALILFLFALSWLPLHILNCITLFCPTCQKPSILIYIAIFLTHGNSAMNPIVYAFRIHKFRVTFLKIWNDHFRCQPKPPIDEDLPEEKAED
Sequence of Adenosine receptors; A1 & A2a (Rattus norvegicus) (P30543 whole entry, looked up): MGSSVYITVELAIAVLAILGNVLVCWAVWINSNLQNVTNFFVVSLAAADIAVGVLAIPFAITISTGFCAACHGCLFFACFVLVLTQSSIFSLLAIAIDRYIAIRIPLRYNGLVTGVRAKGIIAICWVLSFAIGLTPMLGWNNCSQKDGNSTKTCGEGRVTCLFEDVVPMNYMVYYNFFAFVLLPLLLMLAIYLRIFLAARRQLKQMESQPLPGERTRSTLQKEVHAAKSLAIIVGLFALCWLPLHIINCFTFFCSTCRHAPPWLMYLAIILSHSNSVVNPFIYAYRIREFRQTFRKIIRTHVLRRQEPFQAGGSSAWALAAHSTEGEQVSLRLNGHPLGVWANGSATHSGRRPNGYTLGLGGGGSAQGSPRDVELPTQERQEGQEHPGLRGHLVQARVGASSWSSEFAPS
Sequence of Adenosine receptor A2a (P30543 whole entry): as the sequence (P30543 whole entry, looked up) above

SMILES: COCCOc1ccc(N2CCN(Cc3cccc(-c4cc5nc(-c6ccco6)nn5c(N)n4)c3)CC2)c(Cl)c1
- Index [1]: 204
- Activity (Rattus norvegicus [2]): 15
- Activity (Rattus norvegicus [3]): 12
- Ki (Adenosine receptor A2a): 2.9 nM

SMILES: COCCOc1cccc(N2CCN(Cc3cccc(-c4cc5nc(-c6ccco6)nn5c(N)n4)c3)CC2)c1
- Index [1]: 115
- Activity (Rattus norvegicus [2]): 53
- Activity (Rattus norvegicus [3]): 29
- Ki (Adenosine receptor A2a): 4 nM

SMILES: COc1ccc(-c2cc3nc(-c4ccco4)nn3c(N)n2)cc1OC
- Index [1]: 64
- Ki (Adenosine receptor A2a): 7.3 nM

SMILES: COc1cc(-c2cc3nc(-c4ccco4)nn3c(N)n2)cc(OC)c1OC
- Index [1]: 69
- Ki (Adenosine receptor A2a): 4.5 nM

SMILES: COCCOc1ccc(N2CCN(Cc3cccc(-c4cc5nc(-c6ccco6)nn5c(N)n4)c3)CC2)c(C)c1
- Index [1]: 72
- Activity (Rattus norvegicus [4]): inactive
- Ki (Adenosine receptor A2a): 2.7 nM

SMILES: COCCOc1ccc(C2CCN(Cc3cccc(-c4cc5nc(-c6ccco6)nn5c(N)n4)c3)CC2)cc1
- Index [1]: 202
- Activity (Rattus norvegicus [2]): 0
- Activity (Rattus norvegicus [3]): 0
- Ki (Adenosine receptor A2a): 8.9 nM

SMILES: COc1ccc(-c2cc3nc(-c4ccco4)nn3c(N)n2)cc1
- Index [1]: 103
- Ki (Adenosine receptor A2a): 7.3 nM

SMILES: Cc1ccccc1-c1cc2nc(-c3ccco3)nn2c(N)n1
- Index [1]: 12
- Ki (Adenosine receptor A2a): 22 nM

SMILES: Nc1nc(-c2cccc(CN3CCC(c4ccccc4)CC3)c2)cc2nc(-c3ccco3)nn12
- Index [1]: 69
- Activity (Rattus norvegicus [4]): inactive
- Ki (Adenosine receptor A2a): 4.6 nM

SMILES: COc1ccccc1-c1cc2nc(-c3ccco3)nn2c(N)n1
- Index [1]: 27
- Ki (Adenosine receptor A2a): 4.3 nM

SMILES: COCCOc1ccc(N2CCN(Cc3cccc(-c4cc5nc(-c6ccco6)nn5c(N)n4)c3)CC2)c(F)c1
- Index [1]: 642
- Activity (Rattus norvegicus [2]): 0
- Activity (Rattus norvegicus [3]): 20
- Ki (Adenosine receptor A2a): 2.7 nM

SMILES: Nc1nc(-c2cccs2)cc2nc(-c3ccco3)nn12
- Index [1]: 15
- Ki (Adenosine receptor A2a): 4.4 nM

SMILES: Nc1nc(-c2ccccc2)cc2nc(-c3ccco3)nn12
- Index [1]: 3
- Ki (Adenosine receptor A2a): 7 nM

SMILES: Nc1nc(-c2cccc(CN3CCC(c4ccc(F)cc4)CC3)c2)cc2nc(-c3ccco3)nn12
- Index [1]: 115
- Activity (Rattus norvegicus [2]): 20
- Activity (Rattus norvegicus [3]): 20
- Ki (Adenosine receptor A2a): 7.4 nM

SMILES: COCCOc1ccc(N2CCN(Cc3cccc(-c4cc5nc(-c6ccco6)nn5c(N)n4)c3)CC2)cc1
- Index [1]: 601
- Activity (Rattus norvegicus [2]): 65
- Activity (Rattus norvegicus [3]): 40
- Ki (Adenosine receptor A2a): 2.8 nM

SMILES: COCCOc1ccc(N2CCN(Cc3cccc(-c4cc5nc(-c6ccco6)nn5c(N)n4)c3)CC2)cc1C#N
- Index [1]: 314
- Activity (Rattus norvegicus [2]): 9
- Activity (Rattus norvegicus [3]): 14
- Ki (Adenosine receptor A2a): 1.1 nM

SMILES: CN(CCc1ccccc1)Cc1cccc(-c2cc3nc(-c4ccco4)nn3c(N)n2)c1
- Index [1]: 135
- Activity (Rattus norvegicus [4]): inactive
- Ki (Adenosine receptor A2a): 3.6 nM

SMILES: COc1ccc(-c2cc3nc(-c4ccco4)nn3c(N)n2)c(OC)c1OC
- Index [1]: 17
- Ki (Adenosine receptor A2a): 4.5 nM

SMILES: COc1cccc(-c2cc3nc(-c4ccco4)nn3c(N)n2)c1OC
- Index [1]: 27
- Ki (Adenosine receptor A2a): 21.7 nM

SMILES: CC(C)c1ccc(-c2cc3nc(-c4ccco4)nn3c(N)n2)cc1
- Index [1]: 31
- Ki (Adenosine receptor A2a): 4.7 nM

SMILES: COc1cccc(-c2cc3nc(-c4ccco4)nn3c(N)n2)c1
- Index [1]: 20
- Ki (Adenosine receptor A2a): 5 nM

SMILES: Nc1nc(-c2ccccn2)cc2nc(-c3ccco3)nn12
- Index [1]: 34
- Ki (Adenosine receptor A2a): 1.4 nM

SMILES: Nc1nc(-c2cccc(CN3CCN(c4ccccc4)CC3)c2)cc2nc(-c3ccco3)nn12
- Index [1]: 69
- Activity (Rattus norvegicus [4]): inactive
- Ki (Adenosine receptor A2a): 4.6 nM

SMILES: Nc1nc(-c2cccnc2)cc2nc(-c3ccco3)nn12
- Index [1]: 65
- Ki (Adenosine receptor A2a): 6.6 nM

SMILES: Nc1cccc(-c2cc3nc(-c4ccco4)nn3c(N)n2)c1
- Index [1]: 11
- Ki (Adenosine receptor A2a): 5 nM

SMILES: COCCOc1c(F)cc(N2CCN(Cc3cccc(-c4cc5nc(-c6ccco6)nn5c(N)n4)c3)CC2)cc1F
- Index [1]: 338
- Activity (Rattus norvegicus [2]): 47
- Activity (Rattus norvegicus [3]): 28
- Ki (Adenosine receptor A2a): 2.2 nM

SMILES: N#Cc1cccc(-c2cc3nc(-c4ccco4)nn3c(N)n2)c1
- Index [1]: 14
- Ki (Adenosine receptor A2a): 5.4 nM

SMILES: Nc1nc(-c2cccc(CO)c2)cc2nc(-c3ccco3)nn12
- Index [1]: 135
- Ki (Adenosine receptor A2a): 2.8 nM

SMILES: COc1ccc(-c2cc3nc(-c4ccco4)nn3c(N)n2)c(OC)c1
- Index [1]: 98
- Ki (Adenosine receptor A2a): 2.9 nM

SMILES: Nc1nc(-c2cccc(-c3ccccc3)c2)cc2nc(-c3ccco3)nn12
- Index [1]: 82
- Ki (Adenosine receptor A2a): 5.5 nM

SMILES: COCCOc1ccc(N2CCN(Cc3cccc(-c4cc5nc(-c6ccco6)nn5c(N)n4)c3)CC2)cc1OC
- Index [1]: 134
- Activity (Rattus norvegicus [2]): 39
- Activity (Rattus norvegicus [3]): 33
- Ki (Adenosine receptor A2a): 3.3 nM

SMILES: Cc1cccc(-c2cc3nc(-c4ccco4)nn3c(N)n2)c1
- Index [1]: 13
- Ki (Adenosine receptor A2a): 3.7 nM

SMILES: Nc1nc(-c2cccc(CN3CCN(c4nccs4)CC3)c2)cc2nc(-c3ccco3)nn12
- Index [1]: 192
- Activity (Rattus norvegicus [2]): 10
- Activity (Rattus norvegicus [3]): 20
- Ki (Adenosine receptor A2a): 2.4 nM

SMILES: Cc1ccc(-c2cc3nc(-c4ccco4)nn3c(N)n2)cc1
- Index [1]: 19
- Ki (Adenosine receptor A2a): 8.4 nM

SMILES: COc1cccc(OC)c1-c1cc2nc(-c3ccco3)nn2c(N)n1
- Index [1]: 1
- Ki (Adenosine receptor A2a): 1700 nM

SMILES: Nc1nc(-c2cccc(CN3CCN(c4ccc(Cl)c(Cl)c4)CC3)c2)cc2nc(-c3ccco3)nn12
- Index [1]: 3
- Activity (Rattus norvegicus [4]): inactive
- Ki (Adenosine receptor A2a): 10.5 nM

SMILES: COCCOc1ccc(N2CCN(Cc3cccc(-c4cc5nc(-c6ccco6)nn5c(N)n4)c3)CC2)c(C#N)c1
- Index [1]: 85
- Activity (Rattus norvegicus [4]): inactive
- Ki (Adenosine receptor A2a): 3.6 nM

SMILES: COc1ccc(OC)c(-c2cc3nc(-c4ccco4)nn3c(N)n2)c1
- Index [1]: 65
- Ki (Adenosine receptor A2a): 4.5 nM

SMILES: Nc1nc(-c2ccncc2)cc2nc(-c3ccco3)nn12
- Index [1]: 66
- Ki (Adenosine receptor A2a): 1.9 nM

SMILES: COCCOc1cc(F)c(N2CCN(Cc3cccc(-c4cc5nc(-c6ccco6)nn5c(N)n4)c3)CC2)c(F)c1
- Index [1]: 71
- Activity (Rattus norvegicus [4]): inactive
- Ki (Adenosine receptor A2a): 6.4 nM
